Data on 26 molecules can be found in ChEMBL document CHEMBL3272099, “Antibacterial activity of N-(beta-styryl) formamides related to tuberin” (J Med Chem, 1978).

In series [1] the test system is Mycolicibacterium phlei. The experiment in a line: Antibacterial activity against Mycobacterium phlei. It counts as functional. Put shortly: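 MIC by standard agar dilution, run in duplicate; estimated standard deviation under 0.15 log units; reported as log 1/MIC (molar).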
In series [2] the test system is Staphylococcus aureus. The series is described as follows: Antibacterial activity against Staphylococcus aureus. The series is classed as functional.
Series [3] is described as follows: C18 corasil-25 wt % MeOH partition coefficient, log K of the compound in 0.001 M phosphate buffer. The conditions noted are these: pH 7.4.
Series [4] is described as follows: C18 corasil-octanol partition coefficient, log P of the compound in 0.01 M phosphate buffer at pH 7 by LC on C18 Corasil coated with 1-octanol. The conditions noted are these: octanol/0.01 M phosphate buffer (C18 Corasil-octanol).
Series [5] deals with Staphylococcus aureus. The experiment in a line: Antibacterial activity against Staphylococcus aureus at 200 ug/ml. The series is classed as functional, organism-based.
Series [6] concerns Mycolicibacterium phlei. The experiment in a line: Antibacterial activity against Mycobacterium phlei at 640 ug/ml. The series is classed as functional, organism-based.

In brackets after ≈: the same amount, converted by molar mass. Activity calls are given as the source filed them. The rule behind the calls is not given here.

As for `CSc1ccc(/C=C/NC=O)cc1`, the MIC came to 40 µg/mL (≈ 207 µM) in the series with Mycolicibacterium phlei [1] and 100 µg/mL (≈ 517 µM) in the series on Staphylococcus aureus [2]. Moreover, the “log K” value in series [3] is reported as 0.77. This molecule had a logD in series [4] of 2.55.
Molecule `CC(C)Oc1ccc(/C=C/NC=O)cc1` showed a minimum inhibitory concentration (MIC) with Mycolicibacterium phlei [1] of 320 µg/mL (≈ 1560 µM). Moreover, the result in the series on Staphylococcus aureus [5] was inactive. The “log K” value in series [3] is reported as 0.93. The molecule also had a logD in series [4] of 2.61.
`O=CN/C=C/c1ccc(C(F)(F)F)cc1`: the minimal inhibitory concentration (MIC) in the series on Mycolicibacterium phlei [1] came out at 80 µg/mL (≈ 372 µM); with Staphylococcus aureus [2], 100 µg/mL (≈ 465 µM). Further, the “log K” value in series [3] stood at 1.09. The logD in series [4] came to 3.06.
Regarding `O=CN/C=C/c1ccc(O)cc1`, the outcome with Staphylococcus aureus [5] and in the series with Mycolicibacterium phlei [6] was inactive.
Take `CC(C)(C)c1ccc(/C=C/NC=O)cc1`: the minimal inhibitory concentration (MIC) was 80 µg/mL (≈ 394 µM) against Mycolicibacterium phlei [1] and 200 µg/mL (≈ 984 µM) with Staphylococcus aureus [2]. Further, the “log K” value in series [3] is listed as 1.71. The molecule also had a logD in series [4] of 3.82.
For the molecule `O=CN/C=C/c1ccco1`, the outcome with Staphylococcus aureus [5] and in the series on Mycolicibacterium phlei [6] was inactive.
`O=CN/C=C/c1ccc(S(=O)(=O)c2ccccc2)cc1` returned an MIC in the series with Mycolicibacterium phlei [1] of 320 µg/mL (≈ 1110 µM). The outcome with Staphylococcus aureus [5] was inactive. The “log K” value in series [3] turned out to be 0.78. Also, the pH-dependent lipophilicity (logD) in series [4] is 1.95.
`O=CN/C=C/c1ccccc1`: the MIC against Mycolicibacterium phlei [1] was 640 µg/mL (≈ 4350 µM); against Staphylococcus aureus [2], 50 µg/mL (≈ 340 µM). For the same molecule, the “log K” value in series [3] came out at 0.21. In series [4], this molecule displayed a pH-dependent lipophilicity (logD) of 1.95.
As for `O=CN/C=C/c1cccs1`, the MIC against Mycolicibacterium phlei [1] worked out at 320 µg/mL (≈ 2090 µM); in the series with Staphylococcus aureus [2] it was 25 µg/mL (≈ 163 µM).
With `O=CN/C=C/c1ccc(Br)cc1`, the minimal inhibitory concentration (MIC) with Mycolicibacterium phlei [1] is 160 µg/mL (≈ 708 µM); with Staphylococcus aureus [2], 100 µg/mL (≈ 442 µM). For the same molecule, in series [3], the “log K” value is recorded as 0.96. In series [4], this molecule yielded a log distribution coefficient (logD) of 2.87.
The molecule `CCCCOc1ccc(/C=C/NC=O)cc1` had an MIC in the series with Mycolicibacterium phlei [1] of 80 µg/mL (≈ 365 µM). Also, the outcome in the series with Staphylococcus aureus [5] was inactive. Also, the “log K” value in series [3] amounted to 1.62. Besides, the logD in series [4] came out at 3.32.
With `O=CN/C=C/C1CCCCC1`, the minimal inhibitory concentration (MIC) against Mycolicibacterium phlei [1] amounted to 160 µg/mL (≈ 1040 µM). For the same molecule, the outcome with Staphylococcus aureus [5] was inactive.
`O=CN/C=C/c1ccc2ccccc2c1`: the MIC with Mycolicibacterium phlei [1] was 20 µg/mL (≈ 101 µM). In addition, the outcome in the series on Staphylococcus aureus [5] was inactive. Besides, in series [3], the “log K” value was 1.16. Moreover, in series [4], the logD came to 3.22.
The molecule `O=CN/C=C/c1ccc(F)cc1` returned a minimum inhibitory concentration (MIC) against Mycolicibacterium phlei [1] of 160 µg/mL (≈ 969 µM). Further, in the series on Staphylococcus aureus [5], the result was inactive. The “log K” value in series [3] amounted to 0.33. Moreover, the logD in series [4] was determined as 2.11.
`CCCCC/C=C/NC=O` registered an MIC in the series on Mycolicibacterium phlei [1] of 40 µg/mL (≈ 283 µM). In addition, the outcome with Staphylococcus aureus [5] was inactive.
`N#Cc1ccc(/C=C/NC=O)cc1` registered a minimal inhibitory concentration (MIC) in the series on Mycolicibacterium phlei [1] of 640 µg/mL (≈ 3720 µM). Moreover, the outcome in the series with Staphylococcus aureus [5] was inactive. Further, the “log K” value in series [3] is 0.04. The molecule further registered a logD in series [4] of 1.62.
The molecule `O=CN/C=C/c1cccc2ccccc12` had an MIC against Mycolicibacterium phlei [1] of 80 µg/mL (≈ 406 µM). The result in the series with Staphylococcus aureus [5] was inactive.
As to `CCOc1ccc(/C=C/NC=O)cc1`, the minimal inhibitory concentration (MIC) against Mycolicibacterium phlei [1] came to 40 µg/mL (≈ 209 µM). Besides, the result in the series on Staphylococcus aureus [5] was inactive. Further, the “log K” value in series [3] was 0.65. The logD in series [4] was determined as 2.31.
Consider `O=CN/C=C/c1ccc(I)cc1`, for which the MIC in the series with Mycolicibacterium phlei [1] is 160 µg/mL (≈ 586 µM); against Staphylococcus aureus [2], 200 µg/mL (≈ 732 µM). In addition, the “log K” value in series [3] was determined as 1.14. In series [4], this molecule gave a pH-dependent lipophilicity (logD) of 3.18.
`CN(C)c1ccc(/C=C/NC=O)cc1` showed an MIC in the series on Mycolicibacterium phlei [1] of 640 µg/mL (≈ 3360 µM). In the series with Staphylococcus aureus [5], the result was inactive. In series [3], the “log K” value was determined as 0.48. The same molecule returned a logD in series [4] of 2.03.
For `Cc1ccc(/C=C/NC=O)cc1`, the MIC in the series with Mycolicibacterium phlei [1] is 40 µg/mL (≈ 248 µM). Besides, the result in the series with Staphylococcus aureus [5] was inactive. Moreover, the “log K” value in series [3] stood at 0.66. Also, the logD in series [4] stood at 2.45.
On the same counts, the results for `COc1ccc(/C=C/NC=O)cc1` are 80 µg/mL (≈ 451 µM), “inactive”, 0.28 and 1.94.
In the case of `O=CN/C=C/c1ccc([N+](=O)[O-])cc1`, the minimal inhibitory concentration (MIC) against Mycolicibacterium phlei [1] came out at 320 µg/mL (≈ 1670 µM); against Staphylococcus aureus [2], 3 µg/mL (≈ 15.6 µM). In addition, the “log K” value in series [3] is 0.24. In series [4], the logD is 1.94.
Molecule `CCN(CC)c1ccc(/C=C/NC=O)cc1` showed an MIC against Mycolicibacterium phlei [1] of 320 µg/mL (≈ 1470 µM). For the same molecule, the outcome in the series with Staphylococcus aureus [5] was inactive. This molecule registered a logD in series [4] of 2.9.
On to `O=CN/C=C/c1ccc(Cl)cc1`, for which the values for the minimum inhibitory concentration (MIC) against Mycolicibacterium phlei [1] and against Staphylococcus aureus [2] were 80 µg/mL (≈ 440 µM) and 200 µg/mL (≈ 1100 µM), respectively. For the same molecule, the “log K” value in series [3] stood at 0.79. The molecule also yielded a pH-dependent lipophilicity (logD) in series [4] of 2.7.
As for `CC(=O)Oc1ccc(/C=C/NC=O)cc1`, inhibition of growth in the series with Mycolicibacterium phlei [1] (MIC) required 640 µg/mL (≈ 3120 µM). The outcome in the series with Staphylococcus aureus [5] was inactive. Further, in series [3], the “log K” value is reported as 0.16. The molecule further had a logD in series [4] of 1.32.

For orientation: MIC means the lowest concentration found to suppress growth. A high value points to weaker potency. By logD is commonly meant the decadic logarithm of the distribution of all forms, ionised or not, between an organic phase and buffer at a given pH.
